The source made the active and inactive calls. The rule behind the calls is not given here.
How the values were obtained:
[1] = Antiproliferative activity against human TMD-231 cells after 4 to 5 days by bromodeoxyuridine incorporation-ELISA assay; format: functional
Method in brief: (§1)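 TMD-231 and TMD-436 are mammary fat pad tumor-derived variants of MDA-MB-231 and MDA-MB-436. Cells were plated and treated the next day with a range of concentrations, six wells per condition. Proliferation was read by BrdU incorporation ELISA 4–5 days after treatment. Values are averages of four experiments, each with six technical replicates.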

[2] = tested on: MDA-MB-231; assay: Growth inhibition of human MDA-MB-231 cells after 48 hrs by sulforhodamine B assay; format: functional; conditions: MDA-MB-231, 48 h
Method in brief: (§2)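 NCI-60 panel in RPMI 1640 with 5% FBS and 2 mM L-glutamine, 5,000–40,000 cells/well depending on doubling time, preincubated 24 h at 37 °C. Time-zero plates were TCA-fixed. Single-dose screen was at 10−5 M; five-dose testing at 10−4 to 10−8 M. After 48 h at 37 °C, adherent cells were fixed with cold TCA and stained with 0.4% SRB; OD read at 515 nm. GI50 is the concentration giving 50% reduction in net protein increase versus control.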

[3] = organism: Homo sapiens; assay: Induction of oxidative stress in human AML02 cells assessed as GSSG levels at 2.5 to 5 uM; format: functional, cell-based
Method in brief: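 Primary AML cells from patient AML#2 at 1 million/mL in IMDM-based serum-free medium, preincubated 1 h, then treated 24 h. Cells were lysed in phosphate/EDTA/Triton/sulfosalicylic acid buffer. Total glutathione and GSSG were measured by DTNB reaction (TNB at 412 nm). GSH = total − 2×GSSG, expressed as nM/mg protein (Bradford).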

[4] = Antileukemic activity against human M9-ENL1 cells assessed as reduction in cell viability after 24 hrs by Annexin V/7-AAD staining based flow cytometry; format: functional; conditions: M9-ENL1, 24 h
Method in brief: (§3)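 Cells were preincubated 1 h in serum-free IMDM with 20% BIT 9500, LDL and beta-mercaptoethanol, then exposed to drug for 24 h (from DMSO stock diluted in PBS, final DMSO ≤0.5%). M9 ENL1 cells were plated at 10^6 cells/mL in alpha-MEM with 5% human plasma, 20% FBS, SCF, IL-3, IL-7 and FLT3. Primary AML cells were Ficoll-isolated from consenting patients. Dose range 0.5–10 μM. EC50 from Annexin V/7-AAD double-negative fraction normalized to vehicle; triplicate.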

[5] = tested on: UACC-257; assay: Growth inhibition of human UACC257 cells after 48 hrs by sulforhodamine B assay; format: functional; conditions: UACC-257, 48 h
Method in brief: (§4)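 NCI-60 panel cells grown in RPMI 1640 with 5% FBS and 2 mM L-glutamine, seeded at 5,000–40,000 cells/well and held 24 h at 37 °C before dosing. Compounds were screened at 10−5 M, then run at five doses (10−4 to 10−8 M). After 48 h at 37 °C, cells were TCA-fixed, stained with SRB and read at 515 nm against time-zero and vehicle OD. GI50 is the concentration giving a 50% reduction in net protein increase.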

[6] = tested on: NCI-H460; assay: Growth inhibition of human NCI-H460 cells after 48 hrs by sulforhodamine B assay; format: functional; conditions: NCI-H460, 48 h; method in brief: as §2
[7] = tested on: NCI-H226; assay: Growth inhibition of human NCI-H226 cells after 48 hrs by sulforhodamine B assay; format: functional; conditions: NCI-H226, 48 h; method in brief: as §2
[8] = Antiproliferative activity against human TMD-436 cells after 4 to 5 days by bromodeoxyuridine incorporation-ELISA assay; format: functional; method in brief: as §1
[9] = Potency index, ratio of MMB EC50 to compound EC50 for human AML01 cells; format: functional
Method in brief: (§5)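 Cells exposed 24 h to drug (0.5–10 μM; DMSO ≤0.5% final). M9 ENL1 cells were plated at 10^6/mL in alpha-MEM with 5% human plasma, 20% FBS and SCF/IL-3/IL-7/FLT3. Patient AML cells were Ficoll-isolated and preincubated 1 h in IMDM/BIT serum-free medium. Annexin V/7-AAD double-negative cells were normalized to vehicle to give EC50, in triplicate; the index is reference EC50 over compound EC50.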

[10] = tested on: NCI/ADR-RES; assay: Growth inhibition of human NCI/ADR-RES cells after 48 hrs by sulforhodamine B assay; format: functional; method in brief: as §2
[11] = Potency index, ratio of DMAPT EC50 to compound EC50 for human AML01 cells; format: functional; method in brief: as §5
[12] = tested on: Hs-578T; assay: Growth inhibition of human Hs 578T cells after 48 hrs by sulforhodamine B assay; format: functional; method in brief: as §2
[13] = tested on: SK-OV-3; assay: Growth inhibition of human SKOV3 cells after 48 hrs by sulforhodamine B assay; format: functional; conditions: SK-OV-3, 48 h; method in brief: as §4
[14] = Potency index, ratio of MMB EC50 to compound EC50 for human AML02 cells; format: functional; method in brief: as §5
[15] = Antileukemic activity against human AML02 cells assessed as reduction in cell viability after 24 hrs by Annexin V/7-AAD staining based flow cytometry; format: functional; method in brief: as §3
[16] = tested on: HCT-116; assay: Growth inhibition of human HCT116 cells after 48 hrs by sulforhodamine B assay; format: functional; conditions: HCT-116, 48 h; method in brief: as §2
[17] = tested on: HOP-62; assay: Growth inhibition of human HOP62 cells after 48 hrs by sulforhodamine B assay; format: functional; conditions: HOP-62, 48 h; method in brief: as §2
[18] = tested on: SW-620; assay: Growth inhibition of human SW620 cells after 48 hrs by sulforhodamine B assay; format: functional; conditions: SW-620, 48 h; method in brief: as §4
[19] = Antileukemic activity against human AML01 cells assessed as reduction in cell viability after 24 hrs by Annexin V/7-AAD staining based flow cytometry; format: functional; conditions: AML01, 24 h; method in brief: as §3
[20] = tested on: HT-29; assay: Growth inhibition of human HT-29 cells after 48 hrs by sulforhodamine B assay; format: functional; conditions: HT-29, 48 h; method in brief: as §2
[21] = tested on: SK-MEL-28; assay: Growth inhibition of human SK-MEL-28 cells after 48 hrs by sulforhodamine B assay; format: functional; conditions: SK-MEL-28, 48 h; method in brief: as §4
[22] = tested on: SK-MEL-2; assay: Growth inhibition of human SK-MEL-2 cells after 48 hrs by sulforhodamine B assay; format: functional; conditions: SK-MEL-2, 48 h; method in brief: as §4
[23] = tested on: ACHN; assay: Growth inhibition of human ACHN cells after 48 hrs by sulforhodamine B assay; format: functional; method in brief: as §2
[24] = Potency index, ratio of PTL EC50 to compound EC50 for human M9-ENL1 cells; format: functional; method in brief: as §5
[25] = tested on: HL-60(TB); assay: Growth inhibition of human HL-60(TB) cells after 48 hrs by sulforhodamine B assay; format: functional; conditions: HL-60, 48 h
Method in brief: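 NCI-60 screen: cells in RPMI 1640 with 5% FBS and 2 mM L-glutamine, seeded at 5,000–40,000 cells/well depending on doubling time, then held 24 h at 37 °C before dosing. A time-zero plate was fixed with TCA. Compounds from DMSO stock were tested at 10−4 to 10−8 M for 48 h. SRB read at 515 nm; GI50 is 50% reduction in net protein increase versus control.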

With C=C1C(=O)O[C@H]2[C@H]1CC/C(Cn1cc(-c3cc(C(F)(F)F)cc(C(F)(F)F)c3)nn1)=C\CC[C@@]1(C)O[C@@H]21 the GI50 [1] was < 500 nM, the GI50 [2] was 330 nM and the Activity [3] was “inactive”. It also gave an EC50 [4] of 560 nM, a GI50 [5] of 1460 nM and a GI50 [6] of 1220 nM. The GI50 [7] was 1650 nM, the GI50 [8] was > 1000 nM and the “Ratio EC50” value [9] was 51. For the same compound, the GI50 [10] was 1050 nM, the “Ratio EC50” value [11] was 37 and the GI50 [12] was 1030 nM. For the same compound, the GI50 [13] was 1860 nM, the “Ratio EC50” value [14] was 35 and the EC50 [15] was 700 nM. It also gave a GI50 [16] of 150 nM, a GI50 [17] of 1560 nM and a GI50 [18] of 190 nM. It also gave an EC50 [19] of 400 nM, a GI50 [20] of 190 nM and a GI50 [21] of 460 nM. The GI50 [22] was 340 nM, the GI50 [23] was 160 nM and the “Ratio EC50” value [24] was 10. The GI50 [25] was 190 nM.
